Data from ChEMBL document CHEMBL5724801, “EUbOPEN Chemogenomics Library - Multiplex” (2024).
Values joined by “and” are separate entries in the source; they are usually repeats but may differ in a detail not shown here. Equal entries are not always repeated.

Test system: U2OS
Experiment: Multiplex assay against U2OS
Format: toxicity, cell-based
Settings: human
How it was run: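 Hoechst33342, BioTracker Green Microtubule Cytoskeleton Dye, MitoTracker Red and Annexin V Alexa Fluor 680 were added to live cells at seeding, and imaging on a CQ1 microscope at 37°C and 5% CO2 followed compound addition. Gating by CellPathfinder machine learning separated cells into Hoechst high-intensity objects or normal cells, then normal cells into healthy, pyknosed or fragmented nuclei, then pyknosed cells into mitotic or apoptotic. Per cents of healthy-nucleus cells are reported for the tubulin, mitochondrial-mass and membrane-permeability phenotypes.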

[1] = 12 h, 1 µM, compound concentration 1 uM
[2] = 12 h, 10 µM, compound concentration 10 uM
[3] = 24 h, 1 µM, compound concentration 1 uM
[4] = 24 h, 10 µM, compound concentration 10 uM
[5] = 48 h, 1 µM, compound concentration 1 uM
[6] = 48 h, 10 µM, compound concentration 10 uM

Nc1nc(-c2ccco2)c2cnn(Cc3ccccc3F)c2n1
Population Apoptotic (%) [1]: 82% and 92% | Population Fragmented Nuclei (%) [1]: 23% | Population Healthy Nuclei (%) [1]: 68% and 64% | Population Hoechst High Intensity Objects (%) [1]: 1% and 0% | Population Membrane Permeable-Phenotype (%) [1]: 4% and 12% | Population Mitochondria Different-Phenotype (%) [1]: 2% and 5% | Population Mitotic Cells (%) [1]: 17% and 7% | Population Normal (%) [1]: 98% and 99% | Population Pyknosed Nuclei (%) [1]: 8% and 12% | Population Tubulin-Different-Phenotype (%) [1]: 3% and 8% | Total Cell Count [1]: 280 and 109 | Population Apoptotic (%) [2]: 87% and 77% | Population Fragmented Nuclei (%) [2]: 41% and 20% | Population Healthy Nuclei (%) [2]: 45% and 72% | Population Hoechst High Intensity Objects (%) [2]: 5% and 0% | Population Membrane Permeable-Phenotype (%) [2]: 10% and 5% | Population Mitochondria Different-Phenotype (%) [2]: 4% and 5% | Population Mitotic Cells (%) [2]: 12% and 22% | Population Normal (%) [2]: 94% and 99% | Population Pyknosed Nuclei (%) [2]: 12% and 7% | Population Tubulin-Different-Phenotype (%) [2]: 7% and 1% | Total Cell Count [2]: 197 and 125 | Population Apoptotic (%) [3]: 96% and 84% | Population Fragmented Nuclei (%) [3]: 19% and 18% | Population Healthy Nuclei (%) [3]: 70% and 71% | Population Hoechst High Intensity Objects (%) [3]: 1% and 4% | Population Membrane Permeable-Phenotype (%) [3]: 4% and 10% | Population Mitochondria Different-Phenotype (%) [3]: 1% and 3% | Population Normal (%) [3]: 98% and 95% | Population Pyknosed Nuclei (%) [3]: 9% and 10% | Population Tubulin-Different-Phenotype (%) [3]: 2% and 8% | Total Cell Count [3]: 332 and 127 | Population Apoptotic (%) [4]: 82% and 90% | Population Fragmented Nuclei (%) [4]: 38% and 19% | Population Healthy Nuclei (%) [4]: 53% and 73% | Population Hoechst High Intensity Objects (%) [4]: 5% and 1% | Population Membrane Permeable-Phenotype (%) [4]: 7% and 5% | Population Mitochondria Different-Phenotype (%) [4]: 3% and 0% | Population Mitotic Cells (%) [4]: 17% and 9% | Population Normal (%) [4]: 94% and 98% | Population Pyknosed Nuclei (%) [4]: 7% | Population Tubulin-Different-Phenotype (%) [4]: 5% and 4% | Total Cell Count [4]: 230 and 157 | Population Apoptotic (%) [5]: 94% and 95% | Population Fragmented Nuclei (%) [5]: 17% and 16% | Population Healthy Nuclei (%) [5]: 74% and 67% | Population Hoechst High Intensity Objects (%) [5]: 1% and 6% | Population Membrane Permeable-Phenotype (%) [5]: 2% and 5% | Population Mitochondria Different-Phenotype (%) [5]: 2% and 5% | Population Mitotic Cells (%) [5]: 5% and 4% | Population Normal (%) [5]: 98% and 93% | Population Pyknosed Nuclei (%) [5]: 7% and 15% | Population Tubulin-Different-Phenotype (%) [5]: 2% and 1% | Population Apoptotic (%) [6]: 95% and 86% | Population Fragmented Nuclei (%) [6]: 37% and 23% | Population Healthy Nuclei (%) [6]: 51% and 69% | Population Hoechst High Intensity Objects (%) [6]: 11% and 2% | Population Membrane Permeable-Phenotype (%) [6]: 17% and 12% | Population Mitochondria Different-Phenotype (%) [6]: 6% | Population Mitotic Cells (%) [6]: 4% and 13% | Population Normal (%) [6]: 88% and 97% | Population Pyknosed Nuclei (%) [6]: 10% and 7% | Population Tubulin-Different-Phenotype (%) [6]: 11% and 6% | Total Cell Count [6]: 252 and 196

CN(C)C(=O)Cn1cc(-c2ccc(-c3cncc4ccccc34)cc2)cn1
Population Apoptotic (%) [1]: 68% and 69% | Population Fragmented Nuclei (%) [1]: 22% and 18% | Population Healthy Nuclei (%) [1]: 68% and 69% | Population Hoechst High Intensity Objects (%) [1]: 3% and 0% | Population Membrane Permeable-Phenotype (%) [1]: 8% and 6% | Population Mitochondria Different-Phenotype (%) [1]: 4% and 2% | Population Mitotic Cells (%) [1]: 31% and 30% | Population Normal (%) [1]: 96% and 99% | Population Pyknosed Nuclei (%) [1]: 9% and 11% | Population Tubulin-Different-Phenotype (%) [1]: 5% and 3% | Total Cell Count [1]: 240 and 110 | Population Apoptotic (%) [2]: 66% and 100% | Population Fragmented Nuclei (%) [2]: 21% and 18% | Population Healthy Nuclei (%) [2]: 67% and 75% | Population Hoechst High Intensity Objects (%) [2]: 5% and 3% | Population Membrane Permeable-Phenotype (%) [2]: 20% and 22% | Population Mitochondria Different-Phenotype (%) [2]: 12% and 19% | Population Normal (%) [2]: 94% and 96% | Population Pyknosed Nuclei (%) [2]: 10% and 5% | Population Tubulin-Different-Phenotype (%) [2]: 14% and 23% | Total Cell Count [2]: 205 and 98 | Population Apoptotic (%) [3]: 100% and 90% | Population Fragmented Nuclei (%) [3]: 21% and 15% | Population Healthy Nuclei (%) [3]: 69% and 76% | Population Hoechst High Intensity Objects (%) [3]: 3% and 1% | Population Membrane Permeable-Phenotype (%) [3]: 5% and 8% | Population Mitochondria Different-Phenotype (%) [3]: 2% and 6% | Population Mitotic Cells (%) [3]: 0% and 9% | Population Normal (%) [3]: 96% and 98% | Population Pyknosed Nuclei (%) [3]: 8% | Population Tubulin-Different-Phenotype (%) [3]: 4% | Total Cell Count [3]: 278 and 127 | Population Apoptotic (%) [4]: 54% and 80% | Population Fragmented Nuclei (%) [4]: 25% and 11% | Population Healthy Nuclei (%) [4]: 64% and 84% | Population Hoechst High Intensity Objects (%) [4]: 3% and 2% | Population Membrane Permeable-Phenotype (%) [4]: 19% and 16% | Population Mitochondria Different-Phenotype (%) [4]: 9% and 15% | Population Mitotic Cells (%) [4]: 45% and 20% | Population Normal (%) [4]: 96% and 97% | Population Pyknosed Nuclei (%) [4]: 9% and 4% | Population Tubulin-Different-Phenotype (%) [4]: 10% and 14% | Total Cell Count [4]: 244 and 110 | Population Apoptotic (%) [5]: 87% and 88% | Population Fragmented Nuclei (%) [5]: 18% and 20% | Population Healthy Nuclei (%) [5]: 69% and 67% | Population Hoechst High Intensity Objects (%) [5]: 2% and 3% | Population Membrane Permeable-Phenotype (%) [5]: 6% and 12% | Population Mitochondria Different-Phenotype (%) [5]: 3% and 9% | Population Mitotic Cells (%) [5]: 12% and 11% | Population Normal (%) [5]: 97% and 96% | Population Pyknosed Nuclei (%) [5]: 12% and 11% | Population Tubulin-Different-Phenotype (%) [5]: 4% and 9% | Total Cell Count [5]: 333 and 163 | Population Apoptotic (%) [6]: 74% and 92% | Population Fragmented Nuclei (%) [6]: 22% and 21% | Population Healthy Nuclei (%) [6]: 62% and 68% | Population Hoechst High Intensity Objects (%) [6]: 2% | Population Membrane Permeable-Phenotype (%) [6]: 15% and 20% | Population Mitochondria Different-Phenotype (%) [6]: 8% and 14% | Population Normal (%) [6]: 97% | Population Pyknosed Nuclei (%) [6]: 14% and 9% | Population Tubulin-Different-Phenotype (%) [6]: 8% and 16% | Total Cell Count [6]: 302 and 149

Cc1cccc(NC(=O)CN2CCC(c3ccccn3)CC2)c1.Cl.Cl
Population Apoptotic (%) [1]: 90% and 57% | Population Fragmented Nuclei (%) [1]: 27% and 17% | Population Healthy Nuclei (%) [1]: 67% and 76% | Population Hoechst High Intensity Objects (%) [1]: 1% and 0% | Population Membrane Permeable-Phenotype (%) [1]: 5% and 4% | Population Mitochondria Different-Phenotype (%) [1]: 2% | Population Normal (%) [1]: 98% and 99% | Population Pyknosed Nuclei (%) [1]: 5% and 6% | Population Tubulin-Different-Phenotype (%) [1]: 3% | Total Cell Count [1]: 208 and 111 | Population Apoptotic (%) [2]: 72% and 66% | Population Fragmented Nuclei (%) [2]: 34% and 21% | Population Healthy Nuclei (%) [2]: 55% and 70% | Population Hoechst High Intensity Objects (%) [2]: 2% and 1% | Population Membrane Permeable-Phenotype (%) [2]: 8% and 12% | Population Mitochondria Different-Phenotype (%) [2]: 6% and 7% | Population Mitotic Cells (%) [2]: 27% and 33% | Population Normal (%) [2]: 97% and 98% | Population Pyknosed Nuclei (%) [2]: 10% and 8% | Population Tubulin-Different-Phenotype (%) [2]: 3% and 9% | Total Cell Count [2]: 216 and 111 | Population Apoptotic (%) [3]: 76% and 73% | Population Fragmented Nuclei (%) [3]: 22% and 21% | Population Healthy Nuclei (%) [3]: 70% and 67% | Population Hoechst High Intensity Objects (%) [3]: 3% and 0% | Population Membrane Permeable-Phenotype (%) [3]: 5% and 7% | Population Mitochondria Different-Phenotype (%) [3]: 3% and 4% | Population Mitotic Cells (%) [3]: 23% and 26% | Population Normal (%) [3]: 96% and 99% | Population Pyknosed Nuclei (%) [3]: 7% and 11% | Population Tubulin-Different-Phenotype (%) [3]: 3% and 5% | Total Cell Count [3]: 249 and 135 | Population Apoptotic (%) [4]: 85% and 75% | Population Fragmented Nuclei (%) [4]: 32% and 20% | Population Healthy Nuclei (%) [4]: 55% and 73% | Population Hoechst High Intensity Objects (%) [4]: 3% and 2% | Population Membrane Permeable-Phenotype (%) [4]: 6% and 17% | Population Mitochondria Different-Phenotype (%) [4]: 3% and 5% | Population Mitotic Cells (%) [4]: 14% and 25% | Population Normal (%) [4]: 96% and 97% | Population Pyknosed Nuclei (%) [4]: 11% and 6% | Population Tubulin-Different-Phenotype (%) [4]: 2% and 10% | Total Cell Count [4]: 243 and 131 | Population Apoptotic (%) [5]: 82% and 94% | Population Fragmented Nuclei (%) [5]: 18% and 17% | Population Healthy Nuclei (%) [5]: 72% | Population Hoechst High Intensity Objects (%) [5]: 2% and 3% | Population Membrane Permeable-Phenotype (%) [5]: 6% and 2% | Population Mitochondria Different-Phenotype (%) [5]: 3% | Population Normal (%) [5]: 97% and 96% | Population Pyknosed Nuclei (%) [5]: 8% and 10% | Population Tubulin-Different-Phenotype (%) [5]: 3% and 2% | Total Cell Count [5]: 341 and 182 | Population Apoptotic (%) [6]: 96% and 83% | Population Fragmented Nuclei (%) [6]: 29% and 19% | Population Healthy Nuclei (%) [6]: 60% and 74% | Population Hoechst High Intensity Objects (%) [6]: 3% | Population Membrane Permeable-Phenotype (%) [6]: 6% and 10% | Population Mitochondria Different-Phenotype (%) [6]: 6% and 4% | Population Normal (%) [6]: 96% | Population Pyknosed Nuclei (%) [6]: 9% and 6% | Population Tubulin-Different-Phenotype (%) [6]: 3% and 4% | Total Cell Count [6]: 303 and 198
